The target of data set [1] is T1, Sodium/glucose cotransporter 2 (Homo sapiens, UniProt P31639).
T1 sequence (P31639 whole entry): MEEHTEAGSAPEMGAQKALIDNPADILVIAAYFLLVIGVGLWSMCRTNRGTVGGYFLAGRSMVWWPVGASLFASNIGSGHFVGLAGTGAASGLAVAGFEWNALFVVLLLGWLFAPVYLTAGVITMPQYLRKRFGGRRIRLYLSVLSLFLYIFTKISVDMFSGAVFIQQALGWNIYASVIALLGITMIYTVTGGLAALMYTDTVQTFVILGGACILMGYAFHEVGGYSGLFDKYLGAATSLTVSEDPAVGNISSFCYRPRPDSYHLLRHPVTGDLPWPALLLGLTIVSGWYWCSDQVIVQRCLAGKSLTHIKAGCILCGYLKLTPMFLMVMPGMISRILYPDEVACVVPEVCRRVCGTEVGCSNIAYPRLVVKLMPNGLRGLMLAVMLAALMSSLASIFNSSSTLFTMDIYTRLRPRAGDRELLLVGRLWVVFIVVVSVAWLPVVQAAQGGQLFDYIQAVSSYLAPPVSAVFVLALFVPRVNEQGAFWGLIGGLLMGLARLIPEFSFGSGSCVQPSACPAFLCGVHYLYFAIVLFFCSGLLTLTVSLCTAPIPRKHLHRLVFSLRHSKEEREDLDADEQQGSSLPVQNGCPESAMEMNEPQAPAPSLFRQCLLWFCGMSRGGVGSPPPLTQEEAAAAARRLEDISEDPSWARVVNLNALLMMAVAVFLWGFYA
The experiment in a line: Inhibition of human SGLT2 expressed in CHO cells assessed as reduction in [14C]AMG uptake after 1 hr by microbeta counting method. It is filed as cell-based. The gist of the method: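 CHO cells stably expressing human SGLT2 (or SGLT1); inhibition of sodium-dependent uptake of [14C]α-methyl-D-glucopyranoside measured; EC50 from at least two independent experiments, each in triplicate.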

A short description of data set [2]: Cmax in Sprague-Dawley rat at 1 mg/kg, po. Details: dose 1 mg/kg, route oral. The settings on record: in vivo. It is filed as ADME, organism-based.
The nature of data set [3]: Elimination half life in Sprague-Dawley rat at 1 mg/kg, iv. The format is ADME, organism-based. The settings on record: in vivo, read-out: beta t1/2 (converted).
Data set [4] can be described thus: AUC (0 to infinity) in Sprague-Dawley rat at 1 mg/kg, iv. The format is ADME, organism-based. Details: dose 1 mg/kg, time infinity, route intravenous. The settings on record: in vivo. In outline:
(§1)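 Rats got a single intravenous or oral dose, with 3 animals per route. Pharmacokinetic parameters were derived, including T1/2, clearance, Vss, Cmax, Tmax, AUC(0-inf) and oral bioavailability (F).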

Data set [5] in a line: Volume of distribution at steady state in Sprague-Dawley rat at 1 mg/kg, iv. The format is ADME, organism-based. The settings on record: in vivo, read-out: Vdss.
The nature of data set [6]: Oral bioavailability in Sprague-Dawley rat at 1 mg/kg. The settings on record: in vivo. It is filed as ADME, organism-based.
Data set [7] is described as follows: Elimination half life in Sprague-Dawley rat at 1 mg/kg, po. The format is ADME, organism-based. The settings on record: in vivo, read-out: beta t1/2 (converted).
Data set [8] in a line: Clearance in Sprague-Dawley rat at 1 mg/kg, iv. The format is ADME, organism-based. The settings on record: in vivo.
Data set [9] is described as follows: Tmax in Sprague-Dawley rat at 1 mg/kg, po. The format is ADME, organism-based. Particulars: in vivo.
A short description of data set [10]: AUC (0 to infinity) in Sprague-Dawley rat at 1 mg/kg, po. It is filed as ADME, organism-based. Details: dose 1 mg/kg, time infinity, route oral. The settings on record: in vivo. The gist of the method:
as §1

Experimental findings from ChEMBL document CHEMBL4138227, “Identification of an oxime-containing C-glucosylarene as a potential inhibitor of sodium-dependent glucose co-transporter 2” (Eur J Med Chem, 2018) are described below.

What is called EC50 is the concentration that produces a half-maximal response. In the case of `CCO/N=C/[C@H]1O[C@@H](c2ccc(Cl)c(Cc3ccc(OCC)cc3)c2)[C@H](O)[C@@H](O)[C@@H]1O`, the EC50 in data set [1] was determined as 335 nM.

The Cmax is the maximum level reached in the sampled fluid or tissue. Usually AUC(0-inf) stands for total exposure, with the tail of the curve extrapolated. A high value points to high exposure. As usually defined, the bioavailability is the share of a dose that reaches the circulation, judged against a reference dose that is usually intravenous. A higher bioavailability goes with good availability. The term clearance denotes a measure of how efficiently the substance is removed, as volume per time. A higher clearance goes with a high capacity for elimination. In general, Tmax refers to the time at which the peak concentration occurs. In the case of `CCOc1ccc(Cc2cc([C@@H]3O[C@H](CNOC)[C@@H](O)[C@H](O)[C@H]3O)ccc2Cl)cc1`, the Cmax in data set [2] worked out at 67.2 ng/mL. The half-life was 1.9 h in data set [3] and 3 h in data set [7]. Besides, the AUC(0-inf) in [4] is 1070 ng·h/mL; in data set [10], 352 ng·h/mL. Also, the Vd in data set [5] turned out to be 1.8 L/kg. In data set [6], this compound had a bioavailability of 32.8%. In addition, in data set [8], the clearance was 16.5 mL/min/kg. Moreover, the Tmax in data set [9] was 1.3 h. Also, in data set [1], the EC50 was 63 nM.

Compound `CCOc1ccc(Cc2cc([C@@H]3O[C@H](/C=N/OC)[C@@H](O)[C@H](O)[C@H]3O)ccc2Cl)cc1` showed a Cmax in data set [2] of 116 ng/mL. Moreover, the values for the half-life in data set [3] and in data set [7] were 3 h and 2.5 h, respectively. Besides, the area under the curve AUC(0-inf) in data set [4] came out at 1320 ng·h/mL; in [10] it was 540 ng·h/mL. For the same compound, in data set [5], the Vd is 2.9 L/kg. In addition, in data set [6], the bioavailability came out at 40.5%. In [8], this compound showed a clearance of 12.6 mL/min/kg. Besides, the Tmax in data set [9] was found to be 1 h. The EC50 in data set [1] was 92 nM.

As to `CCOc1ccc(Cc2cc([C@@H]3O[C@H](/C=N/NC(=O)c4ccsc4)[C@@H](O)[C@H](O)[C@H]3O)ccc2Cl)cc1`, the EC50 in [1] is 208 nM.

As to `CCOc1ccc(Cc2cc([C@@H]3O[C@H](/C=N/OCCC(C)(C)C)[C@@H](O)[C@H](O)[C@H]3O)ccc2Cl)cc1`, in data set [1], the half-maximal effective concentration (EC50) is 8540 nM.

With `CCOc1ccc(Cc2cc([C@@H]3O[C@H](/C=N/NC(=O)c4cccs4)[C@@H](O)[C@H](O)[C@H]3O)ccc2Cl)cc1`, the 50% effective concentration (EC50) in [1] amounted to 175 nM.

On to `CCC#CCO/N=C/[C@H]1O[C@@H](c2ccc(Cl)c(Cc3ccc(OCC)cc3)c2)[C@H](O)[C@@H](O)[C@@H]1O`, for which the EC50 in data set [1] was determined as 396 nM.

With `C#CCO/N=C/[C@H]1O[C@@H](c2ccc(Cl)c(Cc3ccc(OCC)cc3)c2)[C@H](O)[C@@H](O)[C@@H]1O`, the EC50 in data set [1] stood at 431 nM.

On to `CCOc1ccc(Cc2cc([C@@H]3O[C@H](/C=N/OCc4ccccc4)[C@@H](O)[C@H](O)[C@H]3O)ccc2Cl)cc1`, for which, in data set [1], the EC50 was found to be 2250 nM.

`CCOc1ccc(Cc2cc([C@@H]3O[C@H](CNNC(=O)c4ccco4)[C@@H](O)[C@H](O)[C@H]3O)ccc2Cl)cc1`: the EC50 in [1] was found to be 151 nM.

For `CCOc1ccc(Cc2cc([C@@H]3O[C@H](/C=N/NC(=O)c4ccncc4)[C@@H](O)[C@H](O)[C@H]3O)ccc2Cl)cc1`, in [1], the EC50 is 173 nM.

Turning to `CCOc1ccc(Cc2cc([C@@H]3O[C@H](/C=N/NC(=O)c4ccco4)[C@@H](O)[C@H](O)[C@H]3O)ccc2Cl)cc1`, the half-maximal effective concentration (EC50) in data set [1] was determined as 301 nM.

Turning to `CCOc1ccc(Cc2cc([C@@H]3O[C@H](/C=N/NC(C)=O)[C@@H](O)[C@H](O)[C@H]3O)ccc2Cl)cc1`, in [1], the EC50 was 395 nM.

In the case of `CCOc1ccc(Cc2cc([C@@H]3O[C@H](/C=N/OCC4CC4)[C@@H](O)[C@H](O)[C@H]3O)ccc2Cl)cc1`, the EC50 in data set [1] was 1950 nM.
